The source made the active and inactive calls. The calls are words filed in the database; no cut-off is given here.
Legend:
SF-268 [1] = test: Cytotoxicity against human SF268 cells after 72 hrs by Alamar blue assay; format: functional, cell-based; settings: SF-268, 72 h
MDA-MB-231 [2] = test: Cytotoxicity against human MDA-MB-231 cells at 10 uM after 72 hrs by Alamar blue assay; format: functional, cell-based
NCI-H460 [3] = test: Cytotoxicity against human NCI-H460 cells after 72 hrs by Alamar blue assay; format: functional, cell-based; settings: NCI-H460, 72 h
[4] = Cytotoxicity against human PC3M cells after 72 hrs by Alamar blue assay; format: functional, cell-based; settings: PC-3M
MDA-MB-231 [5] = test: Cytotoxicity against human MDA-MB-231 cells after 72 hrs by Alamar blue assay; format: functional, cell-based; settings: MDA-MB-231, 72 h
MCF7 [6] = test: Cytotoxicity against human MCF7 cells after 72 hrs by Alamar blue assay; format: functional, cell-based; settings: MCF7, 72 h
NCI-H460 [7] = test: Cytotoxicity against human NCI-H460 cells at 10 uM after 72 hrs by Alamar blue assay; format: functional, cell-based
SF-268 [8] = test: Cytotoxicity against human SF268 cells at 10 uM after 72 hrs by Alamar blue assay; format: functional, cell-based
PC-3M = test: Cytotoxicity against human PC3M cells at 10 uM after 72 hrs by Alamar blue assay; format: functional, cell-based
MCF7 [9] = test: Cytotoxicity against human MCF7 cells at 10 uM after 72 hrs by Alamar blue assay; format: functional, cell-based
MIA PaCa-2 = test: Cytotoxicity against human MIAPaCa2 cells after 72 hrs by Alamar blue assay; format: functional, cell-based; settings: MIA PaCa-2, 72 h
WI-38 = test: Cytotoxicity against human WI38 cells after 72 hrs by Alamar blue assay; format: cell-based; settings: WI-38, 72 h
PC-3 = test: Cytotoxicity against human PC3 cells after 72 hrs by Alamar blue assay; format: functional, cell-based; settings: PC-3, 72 h
MDA-MB-231 [10] = test: Inhibition of human MDA-MB-231 cell migration at 2 uM after 40 hrs by wound-healing assay; format: functional, cell-based
Procedure, shortened: (§1)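 Wound-healing assay: MDA-MB-231 cells grown in DMEM/Ham's F-12 with 10% FBS and gentamicin (50 μg/mL) at 37 °C, 5% CO2. Cells seeded at 150 000/well and grown 24 h to >90% confluent monolayer. Monolayer scratched with toothpick, washed with PBS, fresh medium added, compound in DMSO added in duplicate, 40 h. LY294002 7.5 μM positive control. Wound area measured by ImageJ from three photos per well.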

MDA-MB-231 [11] = test: Inhibition of human MDA-MB-231 cell migration after 40 hrs by wound-healing assay; format: functional, cell-based; settings: MDA-MB-231, 40 h; procedure, shortened: as §1
MDA-MB-231 [12] = test: Antiproliferative activity against human MDA-MB-231 cells after 72 hrs by Alamar blue assay; format: functional, cell-based; settings: MDA-MB-231, 72 h
Procedure, shortened: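 alamarBlue proliferation/survival read-out in MDA-MB-231 after 72 h exposure. Reagent added to 10% final, 4 h incubation, fluorescence at ex 560/em 590 nm as percent of DMSO vehicle; IC50 and IC25 reported as mean ± error.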

MDA-MB-231 [13] = test: Inhibition of human MDA-MB-231 cell migration at 5 uM after 40 hrs by wound-healing assay; format: functional, cell-based; procedure, shortened: as §1

Row | SMILES | IC50 (SF-268 [1]) [nM] | Activity (MDA-MB-231 [2]) | IC50 (NCI-H460 [3]) [nM] | IC50 [4] [nM] | IC50 (MDA-MB-231 [5]) [nM] | IC50 (MCF7 [6]) [nM] | Activity (NCI-H460 [7]) | Activity (SF-268 [8]) | Activity (PC-3M) | Activity (MCF7 [9]) | IC50 (MIA PaCa-2) [nM] | IC50 (WI-38) [nM] | IC50 (PC-3) [nM] | inhibition (MDA-MB-231 [10]) | IC50 (MDA-MB-231 [11]) [nM] | IC25 (MDA-MB-231 [12]) [nM] | IC50 (MDA-MB-231 [12]) [nM] | inhibition (MDA-MB-231 [13])
1 | C=C[C@]1(C)C=C2C(=O)[C@@]3(OC(C)=O)OC(=O)[C@@]4(CCCC(C)(C)[C@H]34)[C@@]2(O)CC1 | 4900 | Active | 2800 | 2700 | 2500 | 2000 | Active | Active | Active | Active | – | – | – | – | – | – | – | –
2 | COc1cccc2c1C(=O)c1c(O)c3c(c(O)c1C2=O)C[C@@](O)(C(=O)CO)C[C@@H]3O[C@H]1C[C@H](N)[C@H](O)[C@H](C)O1 [DOXORUBICIN] | 600 | – | 300 | – | 500 | 400 | – | – | – | – | 300 | 800 | 300 | – | – | – | – | –
3 | C=C[C@]1(C)C=C2C(=O)[C@@]3(O)OC(=O)[C@@]4(CCCC(C)(C)[C@H]34)[C@@]2(O)CC1 [SPHAEROPSIDIN A] | 2100 | Active | 1900 | 2400 | 1400 | 3000 | Active | Active | Active | Active | 2000 | 3700 | 2500 | Active | 1500 | 1500 | 3000 | –
4 | C=C[C@]1(C)C=C2C(=O)[C@@]3(O)OC(=O)[C@@]4(CCCC(C)(C)[C@H]34)[C@@]2(O)[C@H](O)C1 [SPHAEROPSIDIN D] | 7500 | Active | > 10000 | > 10000 | 3700 | > 10000 | Active | Active | Active | Active | 9000 | > 10000 | 9600 | – | 4800 | > 5000 | > 5000 | Active

Source: ChEMBL document CHEMBL1833914, “Smardaesidins A-G, isopimarane and 20-nor-isopimarane diterpenoids from Smardaea sp., a fungal endophyte of the moss Ceratodon purpureus” (J Nat Prod, 2011)
